Measured values as given in ChEMBL document CHEMBL1132556, “Combined effect of platination and intercalation upon DNA binding of novel cytotoxic Pt-bis(naphthalimide) complexes” (J Med Chem, 1999).

What was measured:
[1] = system: A2780; experiment: Compound was tested for inhibitory activity against A2780 human ovarian carcinoma cell line; activity expressed in Mean IC50 values; format: functional, cell-based
Outline: (§1)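 Cell survival in drug-treated cultures read by MTT assay. Compound stock solutions (0.5–1.2 mg/mL) were freshly prepared before use. Cells: ovarian carcinoma lines A2780, A2780cisR, CH1 and CH1cisR; normal murine keratinocytes Pam 212; Pam 212-ras, which are murine keratinocytes transformed with the v-H-ras oncogene and resistant to cis-DDP.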

[2] = system: A2780; experiment: Compound was tested for inhibitory activity against A2780cisR human ovarian carcinoma cell line; activity expressed in Mean IC50 values; format: functional, cell-based; outline: as §1
[3] = system: CH1; experiment: Compound was tested for inhibitory activity against CH1cisR human ovarian carcinoma cell line; activity expressed in Mean IC50 values; format: functional, cell-based; outline: as §1
[4] = system: CH1; experiment: Compound was tested for inhibitory activity against CH1 human ovarian carcinoma cell line; activity expressed in Mean IC50 values; format: functional, cell-based; outline: as §1
[5] = Compound was tested for inhibitory activity against normal Pam 212 murine keratinocytes; activity expressed in Mean IC50 values; format: functional, Mus musculus; outline: as §1
[6] = (§2) Compound was tested for inhibitory activity against transformed Pam 212-ras murine keratinocytes; activity expressed in Mean IC50 values; format: functional, Mus musculus; outline: as §1
[7] = species on record: Mus musculus; experiment: as §2; format: functional, organism-based; outline: as §1

| Molecule | IC50 ([1]; Homo sapiens, A2780) [µM] | IC50 ([2]; Homo sapiens, A2780) [µM] | IC50 ([3]; Homo sapiens, CH1cisR) [µM] | IC50 ([4]; Homo sapiens, CH1) [µM] | IC50 [5] [µM] | IC50 [6] [µM] | IC50 ([3]; ch1cisr) [µM] | IC50 [7] [µM] | IC50 ([1]; a2780) [µM] | IC50 ([2]; a2780) [µM] | IC50 ([4]; ch1) [µM] |
| --- | --- | --- | --- | --- | --- | --- | --- | --- | --- | --- | --- |
| O=C1c2cccc3cccc(c23)C(=O)N1CCNCCNCCN1C(=O)c2cccc3cccc(c23)C1=O | > 10 | > 100 | > 100 | > 10 | 140 | 160 | – | – | – | – | – |
| CISPLATIN | – | – | – | – | – | – | 0.65 | 165 | – | – | – |
| Platinum cyclobutane-1,1-dicarboxylic acid-bis-(naphthalimide) complex | – | – | – | – | 158 | 89 | 0.6 | – | 0.28 | 1 | 0.35 |
